Experimental data as given in the RNAGym collection of RNA variant scans (doi:10.1126/science.aae0568).
Variants at the floor of the assay were thinned out.

B1: tRNA (parent)
chain: GUUCCGUUGGCGUAAUGGUAACGCGUCUCCCUCCUAAGGAGAAGACUGCGGGUUCGAGUCCCGUACGGAACG

Variants of: B1
Assay: yeast fitness relative to wild type (ratio to wild type); higher = fitter; tRNA-Arg(CCU), competitive growth, 37 C, YPD
How it was run: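 Genotype frequency changes were the basis for Darwinian fitness relative to wild type. The frequencies came from 100-nucleotide paired-end sequencing of gene amplicons from the start population and each end population of pooled yeast strains with tRNA-Arg(CCU) gene variants at the native locus. Competition ran in YPD at 37°C for 24 hours in six replicates, genotypes needed ≥ 100 starting reads, and estimates < 0.5 were set to 0.5.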

GUUCCGUUGGCGUAAUGGUAACGCGGGUCCCACCUAAGGUGAAGACUGCGGGUUCGAGUCCCGUACGGAACG and GUUGCGUUGGGGUAAUGGUAUCGCGUCUCCCUCCUUAGGAGAAGACUGCGGGUUCGACUCCCGUACGGAACG cannot be ordered by yeast fitness: no more than 0.5 for the first, no more than 0.5 for the second.

Compared with GUUCCGUUGGCGUACUGGUAACGCGUCCCCCUCGUAAGGAGAAGACUGCGGGUUCGAGUCCCGUACGGAACG, GUUCGGUUGGCGUAAUGGUAACGCGUCUCCCUCCUAAGGCGAAGACUGCGGGUUCGAGUCCCGUACGGAGCG is higher in yeast fitness: no more than 0.5 for the first, 0.543 for the second.

GUUCCGUUAGCGUAAUGGUAACGGGUCCCCCUCCUAAGGAGAAGACUGCGGGUUCGCGUCCCGUACGGAACG and GUUCCCUUGGCGUUAUGGUAACGCGUCUCCCUCCUGAGGAGGAGACUGCGGAUUCGAAUCCCGUACGGAACG cannot be ordered by yeast fitness: no more than 0.5 for the first, no more than 0.5 for the second.

Going from GAUCCGUUGGCGUAAUGGUAGCGCGUCUUCCUCCUAAGGUGAAGACUGCGGGUUCGAGUCCCGUACGGUACG to GUUCCGUUGGCGUAAUGGUAACGCGUCUCACUCCUAAGGACAAGACUGCGGGUUCGAGUCCCGUACGGCACG, the yeast fitness rises from 0.59 to 0.598.

Going from GGUCCGUUGGCGUAAUGGAAACGCGUCUCCCUCCUAAGGAGAAGACUGCGGGCUCGAGUCCCGUACAGAACG to GUUCCGUUGGCGUACUGGUAACGCGUCUCCCUCCUUAGGAGAAGACUGCGGGUUCGAAUCCCGUACAGAACG, the yeast fitness falls from 0.563 to no more than 0.5.

Compared with GUUCGGUUGGCGUAAUGGUAACGCGUCUCCCUCCUGAGGAGAAGACUGCGGGUUCGAGUCCCGUACGCAACG, GUUCCGUUGGCGUAAUGGUUACGCGUCUCCCUCCUAAGGAGAAGACUCCGGGUUCGAGUCGCGUAUGGAACG is lower in yeast fitness: 0.596 for the first, 0.505 for the second.

First: GUUCCGUUGGCGUAAUGGCAAUGCGUCUCCCUCCUAAGGAGAAGACUGCGGGUUCGAGUCCCGUACAGAACG
Second: GUUCCCUUGGGGUAAUGGUAACGCGUCUCCCUCCUAAGGAGAAGACUGCGGGUUCGAGUCUCGUACGGAUCG
The yeast fitness of the first is higher: 0.772 for the first, no more than 0.5 for the second.

First: GUUCCGUUGGCGUAAUGGUAACGUAUCUCUCUCCUAAGGAGAAGACUGCAGGUUCGAGUCCCGUACGCAACG
Second: GUUCCGUUGGCGUAAUGGUAACGCGUCUACCUCCUAAGGAGAUGACUGCGGGUUCGCGUCCCGUACGGAACG
The yeast fitness of the first is lower: no more than 0.5 for the first, 0.642 for the second.

Going from GAUCCGUUGGCUUAAUGGUAACACGUCUCCCUCCUGAGAAGAAGACUGCGGGUUCGAGUCCCGUACGGAACG to GUUCCGUUGACGUAAUGGUAACGCGUCUCCCUCCUAAGGAGAAGACUGGGGGUUCGAGUCCCGUACGGAACG, the yeast fitness rises from 0.584 to 0.668.

First: GUUCCGUUGGCGUACUGGUAACGCGUCUCCGUCCUAAGGUGAAGACUGCGAGUUCGAGUCCCGUACGGAACG
Second: GUUCCGUUGGCGUAAUGGUAACGCGUCUCCCUCCUAAGGCCAAGACUGCGGGUUCGAGUCCCGUACGGAACG
The yeast fitness of the first is lower: no more than 0.5 for the first, 0.56 for the second.

First: GUUCCCUUGGCGUAAUGGUAAAGCGUCUCCGUCCUAAGGAGAAGACUGCGGGUUCGAGUCCCGUACGGAACG
Second: GUUCAGUUGGCGUAAUGGUAACGCGUCUCCCUCCUAAGGAGAAGACUGCGGGUUCCAGUCCCGUACGGAACG
The yeast fitness of the first is lower: no more than 0.5 for the first, 0.666 for the second.

GUUCGGUUGACGUAAUGGUUACGCGCCUCCCUCCCAAGGAGAAGACUGAGGGUUCAAGUCCCGAACGGAACG and GUUCCGUUGGCGUAAUGGUAACGCGUCUCCGUCUUAAGGCGAAGACUGCGGGUUCGAGUCCCCUACGGAACG cannot be ordered by yeast fitness: no more than 0.5 for the first, no more than 0.5 for the second.

GUUCCGUUGGCGUAAUGGUAACGCGUCUGCCUCCUAAGGAGCAGACUGCGGCUUCGAGACCCGUACGGAACG and GUUCCGUUGGCGUAAUGGUAACGCGUCUCCAUCCUAAGGAGAAGACUGCGGGUUCGAGUCCCCUACGUAACG cannot be ordered by yeast fitness: no more than 0.5 for the first, no more than 0.5 for the second.

GUUUCGUUGGCGUAAUGGUAACCCGUCUCCCUCCUAAGGAGAAGACUGAGGGUUCGAGUCCCGUACGCAACG and GUUCCGUUGGCAUAAUGGUUACGCGUCUCCCUCCUAAGGAGAAGACUGUGGGGUCGAGUCCCGUGCGGAACG cannot be ordered by yeast fitness: no more than 0.5 for the first, no more than 0.5 for the second.

GUUUCGUUGGCGUAAUGGUAACGCGUCUCCCUCCUAAGGGGGAGACUGCGGGUUCGCGUCCCGUAUGGAACG and GUUCCGUUGGCGUAAUCGUAACCCGUCUCCGUCCUAAGGAGAAGACUGCCGGUUCGAGUACCAUACGGAACG cannot be ordered by yeast fitness: no more than 0.5 for the first, no more than 0.5 for the second.

Going from GUUCCGUUGGCGGAACGGUAACGCGUCUCCCUCCUAAGGAGAAGACUGCGGGUUAGAGUCCCGUACGGAACG to GUUCAGUUGGCGUAAUGGUAACGCGUCUCCCUCCUAAGGAGAAGACUGCGGGUUCGACUCCCGUACGGAACG, the yeast fitness rises from no more than 0.5 to 0.867.

GUUCCGUUGGCGUAAUGGUUACGCGUCUCCCUCCUAAAGAGAAGACUGCGGGUUCGAGUCCCGUACCGAACG and GUUCCGUUAGCGUAAUGGUAACGCGUCUCCCUUCUAAGGAGAAGACUGGGGGUUCGAGUCCCGUACGGAACG cannot be ordered by yeast fitness: no more than 0.5 for the first, no more than 0.5 for the second.

GUUGCGUUGGCGUUAUGGUAACGGGUCUCCGUCCUAAGGAGAAGACUGCGGGUUCGAGUCGCGUACGGAACG and GUUCCGUUGGCGUAAUGGUAAUGCGUCUCCCUCCUAAGGCGAAGACUGCGGGUUCGACUCCCGUACGGUACG cannot be ordered by yeast fitness: no more than 0.5 for the first, no more than 0.5 for the second.

First: GUUCCGUUGGCGUAAUGGUAACGCGUCUCCCACCUAAGGAGAAGACUGCGGGUUCGACUCCCCUACGGAACG
Second: GUGCCGUUGGCGUACUGGUAACGCGUCUCGCUGCUACGGAGAAGACUGCGGGUUCGAGUCCCGUACGGAACG
The yeast fitness of the first is lower: no more than 0.5 for the first, 0.795 for the second.
